Test results published in ChEMBL document CHEMBL1121573, “2-(Aminomethyl)phenols, a new class of saluretic agents. 1. Effects of nuclear substitution” (J Med Chem, 1980).

Tested on: not listed separately
Experiment: Compound administered orally at a dose of 5 mg/kg was evaluated for salidiuretic activity measured as sodium ion excretion in Rat
Format: organism-based
Design: dose 5 mg/kg
Settings: Urine
Summary of the method: (§1)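 Female Charles-River rats (150–170 g), overnight on sugar diet with water ad libitum. Compound dissolved in DMF, diluted with water containing Tween 80 (final 4% DMF), given po in 5.0 mL; concurrent vehicle placebo. Three rats per metabolism cage; 0–5 h urine analysed for Na+, K+, Cl-. Values: mequiv × 100 per cage, geometric means of three cages per dose; scored 0–6 by Na+.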
In the case of `CCc1c(Cl)cc(CN)c(O)c1Cl.Cl`, the Diuretic activity is reported as 0.4.
For `Cc1cc(Cl)c(O)c(CN)c1C.Cl`, the Diuretic activity was 0.5.

Tested on: Canis familiaris
Experiment: Compound administered intravenously was evaluated for salidiuretic activity measured as sodium ion excretion in Dog; Value ranges from 600-799
Format: ADME, organism-based, Canis lupus familiaris, Urine
Settings: in vivo, iv
Summary of the method: (§2)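 Conditioned female mongrel dogs, postabsorptive, water-loaded (500 mL po) 1 h before sodium pentobarbital anesthesia (30 mg/kg iv). Bladder catheter; creatinine 4 g sc; phosphate–mannitol buffer pH 7.4 infused (3.0 mL/min) throughout. […] Urine Na+ measured; response scored 0–6.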
Compound `Cc1cc(C(C)(C)C)cc(CN)c1O.Cl` has a Diuretic activity of 600.
For `Cc1c(C)c(Cl)c(O)c(CN)c1C.Cl`, the Diuretic activity was 600.
Work on `Cc1c(C)c(Cl)c(C)c(CN)c1O.Cl` yielded a Diuretic activity of 600.

Tested on: Rattus norvegicus
Experiment: Evaluated for salidiuretic activity measured as sodium ion excretion in Rat, administered orally at a dose of 50 mg/kg
Format: functional, Urine
Design: unit not given beside the values
Settings: route oral
Summary of the method: as §1
With `Cc1cc(C)c(CN)c(O)c1.Cl` the Diuretic activity was less than 0.2.
In the case of `CCc1c(Cl)cc(CN)c(O)c1Cl.Cl`, the Diuretic activity is reported as 1.8.
`Cc1cc(Cl)c(O)c(CN)c1C.Cl` showed a Diuretic activity of 2.4.

Tested on: Canis familiaris
Experiment: Compound administered intravenously was evaluated for salidiuretic activity measured as sodium ion excretion in Dog
Format: ADME, organism-based, Canis lupus familiaris, Urine
Design: unit not given beside the values
Settings: in vivo, iv
Summary of the method: as §2
For `Br.Cc1c(C)c(Cl)c(Cl)c(CN)c1O`, the Diuretic activity was greater than 900.
In the case of `Cc1c(Cl)cc(Cl)c(O)c1CN.Cl`, the Diuretic activity is reported as greater than 900.
In the case of `Cc1c(Cl)c(C)c(CN)c(O)c1Br.Cl`, the Diuretic activity is reported as greater than 900.

Tested on: Rattus norvegicus
Experiment: Compound administered orally at a dose of 81 mg/kg was evaluated for salidiuretic activity measured as sodium ion excretion in Rat
Format: ADME, organism-based, Urine
Design: dose 81 mg/kg, route oral; unit not given beside the values
Settings: in vivo, po
Summary of the method: as §1
`Cc1cc(C)c(CN)c(O)c1.Cl` gave a Diuretic activity of less than 0.3.
In the case of `CCc1c(Cl)cc(CN)c(O)c1Cl.Cl`, the Diuretic activity is reported as 2.4.
`Cc1cc(Cl)c(O)c(CN)c1C.Cl` gave a Diuretic activity of 2.9.

Tested on: Rattus norvegicus
Experiment: Compound administered orally at a dose of 1 mg/kg was evaluated for salidiuretic activity measured as sodium ion excretion in Rat
Settings: in vivo, po
In the case of `Cc1cc(C)c(CN)c(O)c1.Cl`, the Diuretic activity is reported as 1.

Tested on: Canis familiaris
Experiment: Compound administered intravenously was evaluated for salidiuretic activity measured as sodium ion excretion in Dog; Value ranges from 100-299
Format: ADME, organism-based, Canis lupus familiaris, Urine
Settings: in vivo, iv
Summary of the method: as §2
For `COc1cc(O)c(CN)c(OC)c1Cl.Cl`, the Diuretic activity was 100.
In the case of `Cc1cc(O)c(CN)c(C)c1Cl.Cl`, the Diuretic activity is reported as 100.

Tested on: Canis familiaris
Experiment: Compound administered intravenously at a dose of 5 mg/kg was evaluated for salidiuretic activity measured as sodium ion excretion in Dog; Value ranges from 400-599
Format: ADME, organism-based, Canis lupus familiaris, Urine
Design: dose 5 mg/kg, route intravenous
Settings: in vivo, iv
Summary of the method: as §2
In the case of `CCc1c(Cl)cc(CN)c(O)c1Cl.Cl`, the Diuretic activity is reported as 400.
Compound `Cc1cc(Cl)c(O)c(CN)c1C.Cl` has a Diuretic activity of 400.

Tested on: Canis familiaris
Experiment: Compound administered intravenously was evaluated for salidiuretic activity measured as sodium ion excretion in Dog; Value ranges from 400-599
Format: ADME, organism-based, Canis lupus familiaris, Urine
Settings: in vivo, iv
Summary of the method: as §2
Compound `CC1(c2cc(I)c(O)c(CN)c2)CCCC1.Cl` has a Diuretic activity of 400.
`Cl.NCc1cc(C2CCCCC2)cc(Cl)c1O` gave a Diuretic activity of 400.
With `Cc1cc(Cl)c(O)c(CN)c1Cl.Cl` the Diuretic activity was 400.

Tested on: Canis familiaris
Experiment: Compound administered intravenously was evaluated for salidiuretic activity measured as sodium ion excretion in Dog; Value ranges from 100-249
Format: ADME, organism-based, Canis lupus familiaris, Urine
Settings: in vivo, iv
Summary of the method: as §2
`Cc1c(Cl)cc(C(C)C)c(O)c1CN.Cl` gave a Diuretic activity of 100.
Compound `CCOC(=O)c1cc(Cl)c(O)c(CN)c1.Cl` has a Diuretic activity of 100.
`CCCC(=O)c1cc(C)c(O)c(CN)c1.Cl` showed a Diuretic activity of 100.

Tested on: not listed separately
Experiment: Evaluated for salidiuretic activity measured as sodium ion excretion in Rat, administered orally at a dose of 16.5 mg/kg
Format: organism-based
Design: dose 16.5 mg/kg
Settings: Urine
Summary of the method: as §1
In the case of `CCc1c(Cl)cc(CN)c(O)c1Cl.Cl`, the Diuretic activity is reported as 0.6.
`Cc1cc(Cl)c(O)c(CN)c1C.Cl` showed a Diuretic activity of 1.4.

Tested on: Canis familiaris
Experiment: Compound administered intravenously at a dose of 5 mg/kg was evaluated for salidiuretic activity measured as sodium ion excretion in Dog; Value ranges from 0-99
Format: ADME, organism-based, Canis lupus familiaris, Urine
Design: dose 5 mg/kg, route intravenous
Settings: in vivo, iv
Summary of the method: as §2
With `Cc1cc(C)c(CN)c(O)c1.Cl` the Diuretic activity was 0.
